Data set [1] deals with Moloney murine sarcoma virus. The data set can be described thus: Antiviral activity against Moloney murine sarcoma virus infected in mouse 3T3-FL cells assessed as inhibition of cellular focal transformation at highest nontoxic concentration after 5 days by microscopic analysis relative to control. The data set is classed as functional. In outline: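 3T3FL cells seeded 1×10^5/dish in McCoy's 5A with 10% fetal calf serum, incubated overnight, primed with 25 µg/mL DEAE-dextran 20 min at room temperature, infected with ~100 FFU Moloney MSV (1 h adsorption, 37 °C); drug medium (0.25% Me2SO final) added, 5 days 37 °C without medium change; foci counted microscopically versus parallel control cultures.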

The nature of data set [2]: Cytotoxicity against mouse 3T3-FL cells after 24 to 120 hrs. The data set is classed as cell-based. The note with it: read-out: MNTD>75. In outline: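 Uninfected 3T3 cells exposed to drug (0.25% Me2SO final, matched controls); triplicate plates counted at 24, 48, 96 and 120 h to build growth curves. Highest nontoxic level defined as logarithmic growth rate ≥75% of untreated and total growth after 5 days ≥75% of control.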

Data on five compounds can be found in ChEMBL document CHEMBL3272047, “3-N-Substituted aminomethyl derivatives of rifamycin SV. A convenient method of synthesis, cyclization of certain derivatives, and anticellular and antiviral activities of several derivatives” (J Med Chem, 1977).

SMILES strings stand for the structures.

For `CO[C@H]1/C=C/O[C@@]2(C)Oc3c(C)c(O)c4c(O)c(c(CN)c(O)c4c3C2=O)NC(=O)/C(C)=C\C=C\[C@H](C)[C@H](O)[C@@H](C)[C@@H](O)[C@@H](C)[C@H](OC(C)=O)[C@@H]1C`, in data set [1], the “inhibition (INH)” value is 0%. In data set [2], the MNTC came out at 1400 nM.

Turning to `CCCNCc1c2c(O)c3c(O)c(C)c4c(c3c1O)C(=O)[C@@](C)(O/C=C/[C@H](OC)[C@@H](C)[C@@H](OC(C)=O)[C@H](C)[C@H](O)[C@H](C)[C@@H](O)[C@@H](C)/C=C/C=C(/C)C(=O)N2)O4`, the “inhibition (INH)” value in data set [1] came to 10%. For the same compound, the MNTC in data set [2] worked out at 1300 nM.

Take `CNCc1c2c(O)c3c(O)c(C)c4c(c3c1O)C(=O)[C@@](C)(O/C=C/[C@H](OC)[C@@H](C)[C@@H](OC(C)=O)[C@H](C)[C@H](O)[C@H](C)[C@@H](O)[C@@H](C)/C=C/C=C(/C)C(=O)N2)O4`: the “inhibition (INH)” value in data set [1] amounted to 14%. The MNTC in data set [2] was 1400 nM.

For the compound `CO[C@H]1/C=C/O[C@@]2(C)Oc3c(C)c(O)c4c(O)c5c(c(O)c4c3C2=O)CNC(=N5)/C(C)=C\C=C\[C@H](C)[C@H](O)[C@@H](C)[C@@H](O)[C@@H](C)[C@H](OC(C)=O)[C@@H]1C`, the “inhibition (INH)” value in data set [1] worked out at 26%. In data set [2], the MNTC was found to be 1400 nM.

For the compound `CO[C@H]1/C=C/O[C@@]2(C)Oc3c(C)c(O)c4c(O)c5c(c(O)c4c3C2=O)CN(C)C(=N5)/C(C)=C\C=C\[C@H](C)[C@H](O)[C@@H](C)[C@@H](O)[C@@H](C)[C@H](OC(C)=O)[C@@H]1C`, in data set [1], the “inhibition (INH)” value is recorded as 0%. Besides, the MNTC in data set [2] came out at 1400 nM.
